Assay results as given in BindingDB's records for doi:10.1021/jm900106f (St. Jude Children'S Research Hospital, 2009).

Target: T1, Zinc finger protein GLI1 (Homo sapiens, UniProt P08151)
T1 sequence (P08151 whole entry): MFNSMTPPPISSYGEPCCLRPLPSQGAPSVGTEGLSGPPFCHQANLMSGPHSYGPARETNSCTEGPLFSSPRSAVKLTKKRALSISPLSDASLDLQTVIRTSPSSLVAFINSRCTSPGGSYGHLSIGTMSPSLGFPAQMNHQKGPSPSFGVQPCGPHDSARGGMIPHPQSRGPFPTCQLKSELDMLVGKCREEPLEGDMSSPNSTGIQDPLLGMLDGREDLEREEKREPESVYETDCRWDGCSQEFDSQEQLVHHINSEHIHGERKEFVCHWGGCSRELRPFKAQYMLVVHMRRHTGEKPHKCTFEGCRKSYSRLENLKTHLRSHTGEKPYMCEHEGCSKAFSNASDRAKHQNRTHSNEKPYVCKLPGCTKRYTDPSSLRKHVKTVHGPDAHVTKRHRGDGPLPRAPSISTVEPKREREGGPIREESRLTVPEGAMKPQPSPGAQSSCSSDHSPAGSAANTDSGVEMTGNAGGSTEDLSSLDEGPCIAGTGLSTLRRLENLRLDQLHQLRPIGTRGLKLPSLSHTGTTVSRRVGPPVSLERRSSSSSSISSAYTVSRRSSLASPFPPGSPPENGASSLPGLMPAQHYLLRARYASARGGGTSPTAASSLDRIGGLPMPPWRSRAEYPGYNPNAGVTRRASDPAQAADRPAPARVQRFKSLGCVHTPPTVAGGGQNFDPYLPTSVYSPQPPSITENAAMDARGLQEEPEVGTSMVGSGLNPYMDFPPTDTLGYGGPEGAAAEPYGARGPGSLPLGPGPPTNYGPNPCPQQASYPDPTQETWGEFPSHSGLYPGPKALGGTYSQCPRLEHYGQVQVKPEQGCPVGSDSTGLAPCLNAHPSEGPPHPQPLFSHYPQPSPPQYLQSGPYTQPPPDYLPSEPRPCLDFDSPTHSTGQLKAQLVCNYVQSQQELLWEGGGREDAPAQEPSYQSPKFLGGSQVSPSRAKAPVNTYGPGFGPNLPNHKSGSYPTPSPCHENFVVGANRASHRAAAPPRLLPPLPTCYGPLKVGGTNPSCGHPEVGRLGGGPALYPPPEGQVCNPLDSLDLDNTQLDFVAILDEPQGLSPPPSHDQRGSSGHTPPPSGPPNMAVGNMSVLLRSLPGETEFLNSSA
Assay: Inhibition of exogenously transfected human Gli1-mediated transcriptional activity in mouse C3H10T1/2 cells after 24 hrs by luciferase reporter gene assay
Procedure, shortened: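 They were replated 18 h later, given compound or DMSO 6 h after plating, and exposed for 24 h at 37 °C, 5% CO2. Lysate was read by dual luciferase as firefly/Renilla, triplicate, DMSO = 0%. IC50 came from curve fitting.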

| IC50 [µM] | SMILES |
| --- | --- |
| 9.4 | C[C@H](C(=O)N(CCc1ccc(O)cc1)CCc1ccc(O)cc1)c1cccc(C(=O)c2ccccc2)c1 [(S)-2-(3-Benzoylphenyl)-N,N-bis(4-hydroxyphenethyl)propanamide] |
| 6.9 | CCCN(CCc1ccc(O)cc1)C(=O)[C@@H](C)c1cccc(C(=O)c2ccccc2)c1 [(S)-2-(3-Benzoylphenyl)-N-(4-hydroxyphenethyl)-N-propylpropanamide] |
| 11.4 | C[C@H](C(=O)NCCc1ccc(O)cc1)c1cccc(C(=O)c2ccccc2)c1 [(S)-2-(3-Benzoylphenyl)-N-(4-hydroxyphenethyl)propanamide] |
